According to ChEMBL document CHEMBL3603753, “Carbamoyl Triazoles, Known Serine Protease Inhibitors, Are a Potent New Class of Antimalarials” (J Med Chem, 2015):
pIC50: −log10 of the molar value. Each block holds one compound with its values, some of them ahead of it. Calls of active or inactive are those of the source. The rule behind the calls is not given here.

Columns and labels:
[1] = tested on: Plasmodium falciparum; assay: Antimalarial activity against Plasmodium falciparum 3D7 infected in erythrocytes incubated for 48 hrs by [3H]hypoxanthine incorporation assay; format: functional, organism-based
[2] = tested on: Plasmodium falciparum; assay: Antimalarial activity against Plasmodium falciparum 3D7 infected in erythrocytes incubated for 72 hrs by [3H]hypoxanthine incorporation assay; format: functional, organism-based
[3] = target: Acetylcholinesterase (Homo sapiens, UniProt P22303); assay: Inhibition of human AChE
Chain of Acetylcholinesterase (P22303 whole entry): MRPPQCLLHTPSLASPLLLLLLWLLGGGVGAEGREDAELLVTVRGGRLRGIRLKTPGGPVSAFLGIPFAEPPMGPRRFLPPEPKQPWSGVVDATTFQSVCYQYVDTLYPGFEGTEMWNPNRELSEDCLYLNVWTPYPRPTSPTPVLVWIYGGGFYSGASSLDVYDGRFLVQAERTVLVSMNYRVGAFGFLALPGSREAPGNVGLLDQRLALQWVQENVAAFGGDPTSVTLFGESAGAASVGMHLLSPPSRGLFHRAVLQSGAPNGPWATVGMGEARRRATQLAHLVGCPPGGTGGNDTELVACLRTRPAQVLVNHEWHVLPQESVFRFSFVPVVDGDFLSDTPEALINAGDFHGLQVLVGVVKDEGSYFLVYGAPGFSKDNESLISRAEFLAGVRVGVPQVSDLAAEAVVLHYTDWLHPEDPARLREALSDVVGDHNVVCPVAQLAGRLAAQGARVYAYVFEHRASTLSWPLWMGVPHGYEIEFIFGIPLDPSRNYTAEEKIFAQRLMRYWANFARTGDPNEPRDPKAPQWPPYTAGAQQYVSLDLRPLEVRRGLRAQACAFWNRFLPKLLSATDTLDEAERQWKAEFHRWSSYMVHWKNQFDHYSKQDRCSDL

[4] = tested on: Liver microsome; assay: Intrinsic clearance in human liver microsomes; format: ADME
[5] = Half life in mouse liver microsomes; format: ADME
[6] = Half life in human liver microsomes; format: ADME
[7] = tested on: Plasmodium falciparum; assay: Antimalarial activity against Plasmodium falciparum 3D7 infected in erythrocytes incubated for 24 hrs by [3H]hypoxanthine incorporation assay; format: functional, organism-based
[8] = target: Dipeptidyl peptidase 4 (Homo sapiens, UniProt P27487); assay: Inhibition of DPP4 (unknown origin)
Chain of Dipeptidyl peptidase 4 (P27487 whole entry): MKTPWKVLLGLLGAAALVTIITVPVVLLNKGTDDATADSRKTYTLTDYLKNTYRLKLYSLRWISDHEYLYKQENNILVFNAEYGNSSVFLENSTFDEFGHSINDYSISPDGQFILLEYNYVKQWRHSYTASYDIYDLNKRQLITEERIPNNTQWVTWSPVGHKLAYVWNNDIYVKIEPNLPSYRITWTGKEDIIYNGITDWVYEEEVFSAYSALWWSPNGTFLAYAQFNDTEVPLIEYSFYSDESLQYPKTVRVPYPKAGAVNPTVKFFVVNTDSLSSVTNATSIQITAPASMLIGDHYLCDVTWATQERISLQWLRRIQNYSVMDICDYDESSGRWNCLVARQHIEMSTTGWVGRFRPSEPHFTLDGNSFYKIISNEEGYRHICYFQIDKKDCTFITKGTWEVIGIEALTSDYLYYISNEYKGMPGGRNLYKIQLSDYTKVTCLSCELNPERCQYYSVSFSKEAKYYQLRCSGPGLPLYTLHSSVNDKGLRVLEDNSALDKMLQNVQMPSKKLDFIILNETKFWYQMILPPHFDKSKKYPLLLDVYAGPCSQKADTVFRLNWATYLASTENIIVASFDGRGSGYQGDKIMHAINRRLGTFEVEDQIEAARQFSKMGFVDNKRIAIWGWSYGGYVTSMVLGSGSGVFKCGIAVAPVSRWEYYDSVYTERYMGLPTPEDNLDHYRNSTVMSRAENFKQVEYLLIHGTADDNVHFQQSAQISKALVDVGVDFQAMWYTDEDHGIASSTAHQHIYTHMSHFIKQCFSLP

[9] = Kinetic solubility of the compound by chemoluminescent nitrogen detection kinetic solubility assay; format: physicochemical; settings: read-out: Kinetic_solubility
[10] = Passive permeability by PAMPA method; format: ADME; settings: read-out: permeability
[11] = tested on: HepG2; assay: Cytotoxicity against human HepG2 cells; format: cell-based
[12] = target: Voltage-gated inwardly rectifying potassium channel KCNH2 (Homo sapiens, UniProt Q12809); assay: Inhibition of human ERG by QPatch assay
Chain of Voltage-gated inwardly rectifying potassium channel KCNH2 (Q12809 whole entry): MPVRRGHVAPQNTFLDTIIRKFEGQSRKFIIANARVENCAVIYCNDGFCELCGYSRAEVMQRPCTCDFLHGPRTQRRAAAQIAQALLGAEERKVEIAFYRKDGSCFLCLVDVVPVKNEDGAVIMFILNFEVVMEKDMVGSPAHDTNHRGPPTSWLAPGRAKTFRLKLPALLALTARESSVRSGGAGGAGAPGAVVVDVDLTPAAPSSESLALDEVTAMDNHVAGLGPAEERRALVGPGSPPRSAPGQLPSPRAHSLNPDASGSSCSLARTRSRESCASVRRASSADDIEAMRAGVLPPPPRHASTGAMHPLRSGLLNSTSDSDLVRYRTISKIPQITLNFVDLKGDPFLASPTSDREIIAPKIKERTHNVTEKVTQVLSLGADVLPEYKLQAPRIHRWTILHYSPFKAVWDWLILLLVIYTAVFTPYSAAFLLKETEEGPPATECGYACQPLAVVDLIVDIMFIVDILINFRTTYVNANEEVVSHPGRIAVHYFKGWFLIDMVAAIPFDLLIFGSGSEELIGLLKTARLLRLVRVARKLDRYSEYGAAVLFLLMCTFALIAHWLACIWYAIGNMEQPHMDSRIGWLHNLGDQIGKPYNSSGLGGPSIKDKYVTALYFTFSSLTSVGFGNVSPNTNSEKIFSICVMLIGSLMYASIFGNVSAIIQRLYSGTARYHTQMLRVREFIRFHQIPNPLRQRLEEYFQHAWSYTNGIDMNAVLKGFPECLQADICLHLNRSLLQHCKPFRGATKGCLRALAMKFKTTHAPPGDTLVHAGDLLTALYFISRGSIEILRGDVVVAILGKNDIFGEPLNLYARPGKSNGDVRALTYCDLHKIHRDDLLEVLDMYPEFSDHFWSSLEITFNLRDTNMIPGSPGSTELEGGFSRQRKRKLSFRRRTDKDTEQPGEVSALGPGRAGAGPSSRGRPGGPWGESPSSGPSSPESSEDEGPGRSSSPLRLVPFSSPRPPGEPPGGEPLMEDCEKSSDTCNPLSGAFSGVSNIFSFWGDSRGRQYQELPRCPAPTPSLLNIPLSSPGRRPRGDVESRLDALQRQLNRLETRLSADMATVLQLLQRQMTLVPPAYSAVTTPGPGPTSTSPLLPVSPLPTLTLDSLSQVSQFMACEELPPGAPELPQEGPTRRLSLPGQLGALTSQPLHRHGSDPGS

[13] = target: Albumin (Homo sapiens, UniProt P02768); assay: Binding affinity to HSA; format: ADME; settings: human serum albumin (HSA), read-out: PB (converted)
Chain of Albumin (P02768 whole entry): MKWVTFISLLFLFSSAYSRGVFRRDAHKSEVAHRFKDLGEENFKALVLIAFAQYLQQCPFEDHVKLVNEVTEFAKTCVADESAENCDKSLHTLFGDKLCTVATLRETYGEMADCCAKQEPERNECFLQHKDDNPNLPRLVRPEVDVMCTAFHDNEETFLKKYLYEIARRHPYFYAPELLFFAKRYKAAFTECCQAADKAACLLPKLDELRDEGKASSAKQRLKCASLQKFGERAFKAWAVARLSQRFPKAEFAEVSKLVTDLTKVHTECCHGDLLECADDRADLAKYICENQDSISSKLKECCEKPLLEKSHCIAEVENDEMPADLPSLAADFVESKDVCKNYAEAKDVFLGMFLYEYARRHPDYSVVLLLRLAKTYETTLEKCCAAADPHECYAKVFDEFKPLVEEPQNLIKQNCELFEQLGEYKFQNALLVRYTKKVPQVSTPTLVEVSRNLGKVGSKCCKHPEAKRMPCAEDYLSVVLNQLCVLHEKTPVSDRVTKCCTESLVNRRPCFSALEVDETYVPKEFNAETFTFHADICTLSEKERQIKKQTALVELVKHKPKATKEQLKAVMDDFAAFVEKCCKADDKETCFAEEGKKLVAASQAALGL

[14] = Inhibition of CYP3A (unknown origin) by 4VG metabolism assay; format: ADME, Homo sapiens
[15] = Inhibition of CYP3A (unknown origin) by 4VR metabolism assay; format: ADME, Homo sapiens
[16] = tested on: Plasma; assay: Stability in CD1 mouse plasma at 10 mM in presence of serine protease inhibitor PMSF after 0.5 to 2 hrs by UPLC-MS/MS method; format: ADME, cell-free; settings: 10000 µM
[17] = tested on: Plasma; assay: Stability in CD1 mouse plasma at 10 mM after 0.5 to 2 hrs by UPLC-MS/MS method; format: ADME, cell-free; settings: 10000 µM
[18] = tested on: Plasmodium berghei; assay: Antimalarial activity against Plasmodium berghei infected in orally dosed mouse model of malaria infection; format: functional; settings: po
Outline: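 Mice infected with P. berghei; compound given orally (p.o.) as 2 doses of 50 mg kg⁻¹.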

[19] = tested on: Blood; assay: Stability in CD1 mouse blood at 10 mM after 0.5 to 2 hrs by UPLC-MS/MS method; format: ADME, tissue-based; settings: 10000 µM
[20] = tested on: Plasmodium falciparum; assay: Antimalarial activity against Plasmodium falciparum assessed as parasite reduction ratio at 10 times antimalarial IC50 level over 48 hrs; format: functional
Outline: (§1)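 Parasite reduction ratio assay on P. falciparum with compound at 10× its Pf IC₅₀. Viable parasite decrease is followed over one life cycle (48 h), giving log₁₀ PRR and the time needed to kill 99.9% of parasites (PCT99.9%).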

[21] = tested on: Plasmodium falciparum; assay: Antimalarial activity against Plasmodium falciparum assessed as time duration for 99.9% parasite killing at 10 times antimalarial IC50 level over 48 hrs; format: functional; outline: as §1
[22] = target: T1, Subtilisin-like protease 1 (Plasmodium falciparum, UniProt O61142); assay: Inhibition of Plasmodium falciparum recombinant SUB1 using SERA4st1F-6R12 substrate incubated for 55 mins by fluorescence spectrophotometry
T1 sequence (O61142 whole entry): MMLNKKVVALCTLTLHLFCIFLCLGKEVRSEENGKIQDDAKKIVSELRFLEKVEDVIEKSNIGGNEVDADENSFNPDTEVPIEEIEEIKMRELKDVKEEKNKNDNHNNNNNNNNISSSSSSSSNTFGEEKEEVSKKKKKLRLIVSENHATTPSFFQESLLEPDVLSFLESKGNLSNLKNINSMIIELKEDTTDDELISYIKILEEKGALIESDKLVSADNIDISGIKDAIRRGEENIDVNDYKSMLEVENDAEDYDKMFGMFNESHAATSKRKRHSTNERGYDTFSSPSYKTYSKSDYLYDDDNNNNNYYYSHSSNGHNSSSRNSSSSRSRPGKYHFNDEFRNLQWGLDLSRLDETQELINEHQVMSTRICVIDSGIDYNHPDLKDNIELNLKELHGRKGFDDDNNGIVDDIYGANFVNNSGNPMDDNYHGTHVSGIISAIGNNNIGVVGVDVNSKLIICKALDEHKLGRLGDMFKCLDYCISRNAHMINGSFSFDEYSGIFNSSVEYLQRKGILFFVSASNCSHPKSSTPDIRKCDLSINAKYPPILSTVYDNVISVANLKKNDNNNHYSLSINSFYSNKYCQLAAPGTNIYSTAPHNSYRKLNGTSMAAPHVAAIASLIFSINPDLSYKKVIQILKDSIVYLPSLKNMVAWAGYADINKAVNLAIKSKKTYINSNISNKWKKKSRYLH

[23] = tested on: Plasmodium falciparum; assay: Antimalarial activity against Plasmodium falciparum infected in erythrocytes assessed as young trophozoites level at 10 times antimalarial IC50 level incubated for 24 and 48 hrs by Giemsa staining based microsocpy

Compound: CC(C)N(C(=O)n1cnc(S(=O)(=O)[C@@H]2C[C@H]3CC[C@@H]2C3)n1)C(C)C
- pIC50 [1]: < 5.30
- pIC50 [2]: < 5.30

Compound: CN(C(=O)n1cnc(S(=O)(=O)[C@@H]2C[C@H]3CC[C@@H]2C3)n1)c1ccccc1
- pIC50 [1]: 5.57
- pIC50 [2]: 5.57

Compound: CSc1nc(-c2ccc(OC(F)(F)F)cc2)nn1C(=O)N(C)C
- pIC50 [3]: 3.70

Compound: CN(C)C(=O)n1cnc(S(=O)(=O)[C@@H]2C[C@H]3CC[C@@H]2C3)n1
- pIC50 [1]: 7.33

Compound: CCN(CC)C(=O)n1cnc(S(=O)(=O)[C@@H]2C[C@H]3CC[C@@H]2C3)n1
- pIC50 [1]: 6.23

Compound: CC(C)N(C)C(=O)n1cnc(S(=O)(=O)C2CC3CCC2C3)n1 (stereo not drawn)
- pIC50 [7]: 7.31
- pIC50 [8]: 8.05
- solubility kinetic [9]: ≥ 500 µM
- Papp [10]: > 30 ×10⁻⁶ cm/s
- pIC50 [11]: < 4.00
- inhibition (INH) [12]: Not Active
- Intrinsic clearance [4]: 1.6 mL/min/g
- half-life [5]: 3.8 min
- half-life [6]: > 30 min
- fraction unbound [13]: 0.42
- pIC50 [14]: < 4.30
- pIC50 [15]: 4.50
- Stability [16]: Stable
- Stability [17]: Unstable
- ED50 [18]: > 50 mg/kg
- Stability [19]: Unstable
- log(ratio) [20]: 3.1
- Time [21]: 48 h
- pIC50 [1]: 7.80
- pIC50 [2]: 7.55
- IC50 [22]: Not Active
- Activity [23]: Active

Compound: CC(C)N(C)C(=O)n1cnc(S(=O)(=O)C2C3CC4CC(C3)CC2C4)n1 (stereo not drawn)
- pIC50 [1]: 8.10

Compound: CC(C)N(C(=O)n1cnc(S[C@@H]2C[C@H]3CC[C@@H]2C3)n1)C(C)C
- Intrinsic clearance [4]: 3.1 mL/min/g
- half-life [5]: < 5 min
- half-life [6]: 22.3 min
- pIC50 [1]: 5.85
- pIC50 [2]: 6.27
- IC50 [22]: Not Active

Compound: CCN(C)C(=O)n1cnc(Sc2c(C)cc(C)cc2C)n1
- pIC50 [1]: 5.72

Compound: O=C(N1CCCC1)n1cnc(S(=O)(=O)[C@@H]2C[C@H]3CC[C@@H]2C3)n1
- Intrinsic clearance [4]: 1 mL/min/g
- half-life [5]: < 5 min
- half-life [6]: > 30 min
- pIC50 [1]: 7.08
- pIC50 [2]: 7.43

Compound: CC(C)N(C)C(=O)n1cnc(S[C@@H]2C[C@H]3CC[C@@H]2C3)n1
- pIC50 [1]: 7.15
- IC50 [22]: Not Active

Compound: CC(C)N(C)C(=O)n1cnc(S(=O)(=O)c2ccc(Cl)cc2)n1
- pIC50 [1]: 7.72

Compound: O=C1C(O)=C([C@H]2CC[C@H](c3ccc(Cl)cc3)CC2)C(=O)c2ccccc21 [ATOVAQUONE]
- pIC50 [1]: 9.00
- pIC50 [2]: 9.52
- Activity [23]: Active

Compound: O=C(N1CCCC1)n1cnc(SCc2ccccc2)n1
- pIC50 [1]: 5.84

More lines, now with the values ahead:

- pIC50 [1]: 7.52
Compound: COc1ccc(CN(C)C(=O)n2cnc(S(=O)(=O)[C@@H]3C[C@H]4CC[C@@H]3C4)n2)c(OC)c1

- pIC50 [1]: 6.51
Compound: CN(Cc1cccc(Cl)c1)C(=O)n1cnc(S(=O)(=O)[C@@H]2C[C@H]3CC[C@@H]2C3)n1

- Intrinsic clearance [4]: 1.5 mL/min/g
- half-life [5]: 19.4 min
- half-life [6]: > 30 min
- pIC50 [1]: 6.59
- pIC50 [2]: 6.42
Compound: CN(Cc1ccccc1)C(=O)n1cnc(S(=O)(=O)[C@@H]2C[C@H]3CC[C@@H]2C3)n1

- pIC50 [1]: 5.99
Compound: COc1ccc(CN(C(=O)n2cnc(S(=O)(=O)[C@@H]3C[C@H]4CC[C@@H]3C4)n2)C2CC2)cc1

- pIC50 [1]: 7.30
Compound: CC(=O)c1ccc(CN(C)C(=O)n2cnc(S(=O)(=O)[C@@H]3C[C@H]4CC[C@@H]3C4)n2)cc1

- pIC50 [1]: 6.74
Compound: CN(Cc1ccccc1F)C(=O)n1cnc(S(=O)(=O)[C@@H]2C[C@H]3CC[C@@H]2C3)n1

- pIC50 [1]: 7.07
Compound: CN(Cc1cccnc1)C(=O)n1cnc(S(=O)(=O)[C@@H]2C[C@H]3CC[C@@H]2C3)n1

- pIC50 [1]: 5.46
Compound: CN(Cc1cccc(C#N)c1)C(=O)n1cnc(S(=O)(=O)[C@@H]2C[C@H]3CC[C@@H]2C3)n1

- pIC50 [1]: 5.73
Compound: CN(Cc1cccc(C(F)(F)F)c1)C(=O)n1cnc(S(=O)(=O)[C@@H]2C[C@H]3CC[C@@H]2C3)n1

- pIC50 [1]: 6.22
Compound: CN(Cc1ccc(Cl)cc1)C(=O)n1cnc(S(=O)(=O)[C@@H]2C[C@H]3CC[C@@H]2C3)n1
